According to ChEMBL document CHEMBL5370653, “Stereoselective Synthesis, Pro-resolution, and Anti-inflammatory Actions of RvD5n-3 DPA” (J Nat Prod, 2023):
Activity calls are given as the source filed them. The calls are words filed in the database; no cut-off is given here.

How the values were obtained:
Macrophage [1] = experiment: Induction of phagocytosis in human macrophages assessed as clearance of pHrodo red-conjugated zymosan A particles at 0.001 to 10 nM measured after 2 hrs by hoechst 33342 staining based high content imaging analysis; type: functional, cell-based; conditions: dose 0.001-10 nM
Procedure, shortened: (§1)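 Macrophages from donor PBMCs (7 days, RPMI-1640, 10% human serum, 20 ng/mL GM-CSF), 50,000 cells/well, adhered overnight, Hoechst-stained. Pretreated 15 min at 37 °C in RPMI-1640 with 0.001–10 nM or 0.05% ethanol vehicle. Opsonized pHrodo particles added (S. aureus or E. coli 5 μg/well, zymosan 2.5 μg/well). Phagocytosis imaged over 2 h. Mean ± SEM, N = 6 donors.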

[2] = Retention time of the compound in human serum by RP-LC-MS/MS; type: ADME, cell-free
Procedure, shortened: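 Pooled human serum (0.5 mL) mixed with 2 volumes cold MeOH containing d5-Maresin 1, held at −20 °C ≥45 min, then centrifuged. Automated C18 SPE at pH 3.5. Analyzed on a C18 Poroshell column at 0.5 mL/min with a MeOH/H2O/acetic acid gradient. MRM transition 361 > 199.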

Macrophage [3] = experiment: Induction of phagocytosis in human macrophages assessed as clearance of pHrodo green conjugated Staphylococcus aureus at 0.001 to 10 nM measured after 2 hrs by hoechst 33342 staining based high content imaging analysis; type: functional, cell-based; conditions: dose 0.001-10 nM; procedure, shortened: as §1
Macrophage [4] = experiment: Induction of phagocytosis in human macrophages assessed as clearance of pHrodo red-conjugated Escherichia coli at 0.001 to 10 nM measured after 2 hrs by hoechst 33342 staining based high content imaging analysis; type: functional, cell-based; conditions: dose 0.001-10 nM; procedure, shortened: as §1
Neutrophil [5] = experiment: Induction of phagocytosis in human Neutrophil assessed as clearance of pHrodo red-conjugated Escherichia coli at 0.001 to 10 nM measured after 2 hrs by hoechst 33342 high content imaging analysis; type: functional, cell-based; conditions: dose 0.001-10 nM
Procedure, shortened: (§2)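 Blood neutrophils from healthy donors, Hoechst 33342-stained, in X-VIVO15 with 2 mM L-glutamine and 1% pen/strep, 250,000 cells/well, adhered 30 min at 37 °C. Pretreated 15 min at 37 °C with 0.001–10 nM or 0.05% ethanol vehicle. Then given IgG-opsonized pHrodo particles (S. aureus 5 μg/well, E. coli 5 μg/well, zymosan 2.5 μg/well). Signal rise imaged over 2 h. Mean ± SEM, N = 6 donors.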

Neutrophil [6] = experiment: Induction of phagocytosis in human neutrophils assessed as clearance of pHrodo green conjugated Staphylococcus aureus at 0.001 to 10 nM measured after 2 hrs by hoechst 33342 staining based high content imaging analysis; type: functional, cell-based; conditions: dose 0.001-10 nM; procedure, shortened: as §2
Neutrophil [7] = experiment: Induction of phagocytosis in human neutrophils assessed as clearance of pHrodo red-conjugated zymosan A particles at 0.001 to 10 nM measured after 2 hrs by hoechst 33342 staining based high content imaging analysis; type: functional, cell-based; conditions: dose 0.001-10 nM; procedure, shortened: as §2
Macrophage [8] = experiment: Antiinflammatory activity in human macrophages assessed as decrease in CD142 level at 10 nM incubated for 7 days by flow cytometry analysis; type: functional, cell-based; conditions: time 7.0 day
Procedure, shortened: (§3)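 PBMCs from healthy donors (dextran RBC sedimentation, Histopaque-1077) seeded in low-adhesion plates, 800,000 cells/well. Differentiated to macrophages over 7 days in RPMI-1640 with 10% human serum and 20 ng/mL GM-CSF, with 10 nM test agent or 0.05% ethanol vehicle. Lifted with 5 mM EDTA, Fc-blocked with gamma globulins, surface-stained, then fixed/permeabilized for Arg1. Median fluorescence intensities analyzed by PLS-DA and VIP scores.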

Macrophage [9] = experiment: Antiinflammatory activity in human macrophages assessed as decrease in CD80 level at 10 nM incubated for 7 days by flow cytometry analysis; type: functional, cell-based; conditions: time 7.0 day; procedure, shortened: as §3
Macrophage [10] = experiment: Antiinflammatory activity in human macrophages assessed as increase in arginase-1 level at 10 nM incubated for 7 days by flow cytometry analysis; type: functional, cell-based; conditions: time 7.0 day; procedure, shortened: as §3
Macrophage [11] = experiment: Antiinflammatory activity in human macrophages assessed as increase in MerTK level at 10 nM incubated for 7 days by flow cytometry analysis; type: functional, cell-based; conditions: time 7.0 day; procedure, shortened: as §3
Macrophage [12] = experiment: Antiinflammatory activity in human macrophages assessed as increase in CD163 at 10 nM incubated for 7 days by flow cytometry analysis; type: functional, cell-based; conditions: time 7.0 day; procedure, shortened: as §3

Retention_time [2]: 13.5 min
Activity (Macrophage [10]): Active
SMILES: CC/C=C\C[C@H](O)/C=C/C=C\C/C=C\C=C\[C@@H](O)CCCCCC(=O)O
Activity (Macrophage [1]): Active
Activity (Macrophage [3]): Active
Activity (Macrophage [4]): Active
Activity (Neutrophil [5]): Active
Activity (Neutrophil [6]): Active
Activity (Neutrophil [7]): Active
Activity (Macrophage [8]): Active
Activity (Macrophage [9]): Active
Activity (Macrophage [11]): Active
Activity (Macrophage [12]): Active
